Experimental data from ChEMBL document CHEMBL1144562, “Synthesis of a new class of 2-anilino substituted nicotinyl arylsulfonylhydrazides as potential anticancer and antibacterial agents” (2007).
Converted amounts (≈) assume the structure as drawn.

Legend:
Assay type in all cases: functional
MDA-MB-435 = experiment: Antitumor activity against MDA-MB-435 cells; details: Homo sapiens
PC-3 = experiment: Antitumor activity against PC3 cells; details: Homo sapiens
SF-539 = experiment: Antitumor activity against SF539 cells; details: Homo sapiens
EKVX = experiment: Antitumor activity against EKVX cells; details: Homo sapiens
DU-145 = experiment: Antitumor activity against DU145 cells; details: Homo sapiens
SK-OV-3 = experiment: Antitumor activity against SKOV3 cells; details: Homo sapiens
Method in brief: (§1)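 Tested in the NCI 60-human-tumour-cell-line panel at five concentrations, in 10-fold dilutions from 10^-4 to 10^-8 M. Three parameters were taken from the dose-response data, each as log10 of the molar concentration: GI50 (50% net growth inhibition), TGI (total growth inhibition) and LC50 (50% net cell death).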

OVCAR-8 = experiment: Antitumor activity against OVCAR8 cells; details: Homo sapiens
TK-10 = experiment: Antitumor activity against TK10 cells; details: Homo sapiens; method in brief: as §1
U-251 = experiment: Antitumor activity against U251 cells; details: Homo sapiens; method in brief: as §1
[1] = Antitumor activity against MALME 3M cells; details: Homo sapiens
[2] = Antitumor activity against LOX IMV1 cells; details: Homo sapiens
Hs-578T = experiment: Antitumor activity against HS578T cells; details: Homo sapiens
Bacillus subtilis = experiment: Antibacterial activity against Bacillus subtilis MTCC 441 after 18 hrs; details: MTCC 441, 18 h
Method in brief: (§2)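 Disc diffusion (Kirby–Bauer) on Mueller-Hinton agar inoculated with fresh bacteria at 1-5 × 10^4 cfu mL-1. Compounds were dissolved in DMF at a range of concentrations, and discs were placed in triplicate. Plates were incubated at 30 °C for 18 h. MIC was taken as the lowest concentration giving no visible bacterial growth on the plate.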

CAKI-1 = experiment: Antitumor activity against CAKI1 cells; details: Homo sapiens
M14 = experiment: Antitumor activity against M14 cells; details: Homo sapiens
SW-620 = experiment: Antitumor activity against SW620 cells; details: Homo sapiens; method in brief: as §1
HOP-92 = experiment: Antitumor activity against HOP92 cells; details: Homo sapiens
SK-MEL-5 = experiment: Antitumor activity against SK-MEL-5 cells; details: Homo sapiens; method in brief: as §1
OVCAR-3 = experiment: Antitumor activity against OVCAR-3 cells; details: Homo sapiens
SNB-75 = experiment: Antitumor activity against SNB75 cells; details: Homo sapiens; method in brief: as §1
UACC-62 = experiment: Antitumor activity against UACC62 cells; details: Homo sapiens; method in brief: as §1
BT-549 = experiment: Antitumor activity against BT549 cells; details: Homo sapiens
SN12C = experiment: Antitumor activity against SN12C cells; details: Homo sapiens; method in brief: as §1
CCRF-CEM = experiment: Antitumor activity against CCRF-CEM cells; details: Homo sapiens
RXF 393 = experiment: Antitumor activity against RXF393 cells; details: Homo sapiens
SF-295 = experiment: Antitumor activity against SF295 cells; details: Homo sapiens
UACC-257 = experiment: Antitumor activity against UACC257 cells; details: Homo sapiens; method in brief: as §1
MOLT-4 = experiment: Antitumor activity against MOLT4 cells; details: Homo sapiens
SF-268 = experiment: Antitumor activity against SF268 cells; details: Homo sapiens
NCI-H460 = experiment: Antitumor activity against NCI-H460 cells; details: Homo sapiens
Pseudomonas aeruginosa = experiment: Antibacterial activity against Pseudomonas aeruginosa MTCC 424 after 18 hrs; details: MTCC 424, 18 h; method in brief: as §2
SNB-19 = experiment: Antitumor activity against SNB19 cells; details: Homo sapiens; method in brief: as §1
SR = experiment: Antitumor activity against SR cells; details: Homo sapiens; method in brief: as §1
T47D = experiment: Antitumor activity against T47D cells; details: Homo sapiens; method in brief: as §1
[3] = system: Staphylococcus epidermidis; experiment: Antibacterial activity against Staphylococcus epidermidis MTCC 435 after 18 hrs; details: MTCC 435, 18 h; method in brief: as §2
[4] = Antitumor activity against NCI-H322 cells; details: Homo sapiens
786-0 = experiment: Antitumor activity against 786-0 cells; details: Homo sapiens
MCF7 = experiment: Antitumor activity against MCF7 cells; details: Homo sapiens
COLO 205 = experiment: Antitumor activity against COLO205 cells; details: Homo sapiens
K562 = experiment: Antitumor activity against K562 cells; details: Homo sapiens
MDA-MB-231 = experiment: Antitumor activity against MDA-MB-231 cells; details: Homo sapiens
Vibrio = experiment: Antibacterial activity against Vibrio species after 18 hrs; method in brief: as §2
[5] = read-out: Log LC50 (the source's name) (converted)

## O=C(NNS(=O)(=O)c1ccc(Cl)cc1Cl)c1cccnc1Nc1ccc(Cl)cc1
MDA-MB-435
  GI50: 27.5 µM
  LC50: > 100 µM
MDA-MB-435; read-out: Log TGI (converted)
  TGI: 81.3 µM
PC-3
  GI50: 23.4 µM
  LC50: > 100 µM
PC-3; read-out: Log TGI (converted)
  TGI: 81.3 µM
SF-539
  GI50: 19.1 µM
  LC50: > 100 µM
SF-539; read-out: Log TGI (converted)
  TGI: 44.7 µM
EKVX
  GI50: 26.3 µM
  LC50: > 100 µM
EKVX; read-out: Log TGI (converted)
  TGI: > 100 µM
DU-145
  GI50: 41.7 µM
  LC50: > 100 µM
DU-145; read-out: Log TGI (converted)
  TGI: > 100 µM
SK-OV-3
  GI50: 17 µM
SK-OV-3; [5]
  CC50: > 100 µM
SK-OV-3; read-out: Log TGI (converted)
  TGI: 52.5 µM
OVCAR-8
  GI50: 26.9 µM
OVCAR-8; [5]
  CC50: > 100 µM
OVCAR-8; read-out: Log TGI (converted)
  TGI: 74.1 µM
TK-10
  GI50: 28.8 µM
  LC50: > 100 µM
TK-10; read-out: Log TGI (converted)
  TGI: 85.1 µM
U-251
  GI50: 34.7 µM
  LC50: > 100 µM
U-251; read-out: Log TGI (converted)
  TGI: 100 µM
[1]
  GI50: 34.7 µM
[1]; [5]
  CC50: > 100 µM
[1]; read-out: Log TGI (converted)
  TGI: 34.7 µM
[2]
  GI50: 20.9 µM
  LC50: > 100 µM
[2]; read-out: Log TGI (converted)
  TGI: 46.8 µM
Hs-578T
  GI50: 17.8 µM
Hs-578T; [5]
  CC50: 97.7 µM
Hs-578T; read-out: Log TGI (converted)
  TGI: 41.7 µM
Bacillus subtilis
  MIC: 15 µg/mL (≈ 31.8 µM)
CAKI-1
  GI50: 20 µM
  LC50: > 100 µM
CAKI-1; read-out: Log TGI (converted)
  TGI: 58.9 µM
M14
  GI50: 19.1 µM
  LC50: 79.4 µM
M14; read-out: Log TGI (converted)
  TGI: 38.9 µM
SW-620
  GI50: 28.2 µM
SW-620; [5]
  CC50: > 100 µM
SW-620; read-out: Log TGI (converted)
  TGI: > 100 µM
HOP-92
  GI50: 14.8 µM
HOP-92; [5]
  CC50: > 100 µM
HOP-92; read-out: Log TGI (converted)
  TGI: 40.7 µM
SK-MEL-5
  GI50: 14.1 µM
  LC50: 61.7 µM
SK-MEL-5; read-out: Log TGI (converted)
  TGI: 29.5 µM
OVCAR-3
  GI50: 20.4 µM
OVCAR-3; [5]
  CC50: > 100 µM
OVCAR-3; read-out: Log TGI (converted)
  TGI: > 100 µM
SNB-75
  GI50: 22.4 µM
SNB-75; [5]
  CC50: > 100 µM
SNB-75; read-out: Log TGI (converted)
  TGI: 85.1 µM
UACC-62
  GI50: 21.9 µM
  LC50: > 100 µM
UACC-62; read-out: Log TGI (converted)
  TGI: 75.9 µM
BT-549
  GI50: 16.6 µM
  LC50: 72.4 µM
BT-549; read-out: Log TGI (converted)
  TGI: 34.7 µM
SN12C
  GI50: 31.6 µM
  LC50: > 100 µM
SN12C; read-out: Log TGI (converted)
  TGI: > 100 µM
CCRF-CEM
  LC50: > 100 µM
CCRF-CEM; read-out: GI50
  GI50: 6.62 µM
CCRF-CEM; read-out: Log TGI (converted)
  TGI: > 100 µM
CCRF-CEM; read-out: pGI50 (converted)
  GI50: 6.61 µM
RXF 393
  GI50: 17 µM
  LC50: > 100 µM
RXF 393; read-out: Log TGI (converted)
  TGI: 43.7 µM
SF-295
  GI50: 30.2 µM
SF-295; [5]
  CC50: > 100 µM
SF-295; read-out: Log TGI (converted)
  TGI: 77.6 µM
UACC-257
  GI50: 22.9 µM
  LC50: > 100 µM
UACC-257; read-out: Log TGI (converted)
  TGI: 60.3 µM
MOLT-4
  GI50: 19.5 µM
  LC50: > 100 µM
MOLT-4; read-out: Log TGI (converted)
  TGI: 57.5 µM
SF-268
  GI50: 36.3 µM
  LC50: > 100 µM
SF-268; read-out: Log TGI (converted)
  TGI: 100 µM
NCI-H460
  GI50: 35.5 µM
  LC50: > 100 µM
NCI-H460; read-out: Log TGI (converted)
  TGI: 100 µM
Pseudomonas aeruginosa
  MIC: > 25 µg/mL
SNB-19
  GI50: 26.9 µM
SNB-19; [5]
  CC50: > 100 µM
SNB-19; read-out: Log TGI (converted)
  TGI: 100 µM
SR
  GI50: 14.8 µM
  LC50: 97.7 µM
SR; read-out: Log TGI (converted)
  TGI: 38 µM
T47D
  GI50: 10.7 µM
T47D; [5]
  CC50: > 100 µM
T47D; read-out: Log TGI (converted)
  TGI: 51.3 µM
[3]
  MIC: 17 µg/mL (≈ 36 µM)
[4]
  GI50: 14.8 µM
[4]; [5]
  CC50: > 100 µM
[4]; read-out: Log TGI (converted)
  TGI: 40.7 µM
786-0
  GI50: 19.5 µM
  LC50 (lethal concentration, 50%): > 100 µM
786-0; read-out: Log TGI (converted)
  TGI: 49 µM
MCF7
  GI50: 35.5 µM
  LC50: > 100 µM
MCF7; read-out: Log TGI (converted)
  TGI: > 100 µM
COLO 205
  GI50: 12 µM
  LC50: 49 µM
COLO 205; read-out: Log TGI (converted)
  TGI: 24.5 µM
K562
  GI50: 12.9 µM
  LC50: 50.1 µM
K562; read-out: Log TGI (converted)
  TGI: 25.7 µM
MDA-MB-231
  GI50: 19.1 µM
  LC50: > 100 µM
MDA-MB-231; read-out: Log TGI (converted)
  TGI: 50.1 µM
Vibrio
  MIC: 14 µg/mL (≈ 29.7 µM)
